DDE Tn7 FP inh: inhibitors of Tn7 peptide binding to fibrin DD(E), primary screen, biochemical, fluorescence polarization, human fibrin, Tn7 probe. Fibrinogen beta chain (Homo sapiens), P02675. FP displacement of FITC-Tn7 peptide from fibrin DD(E); 0% = median of compound wells per plate. inhibition, % at 8.3 µM. hit rate 0.13% among 370,000;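 active = inhibition above the mean of compounds falling within the control limits plus 3 SD of them, cut at about 14% in these data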
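Assay system: human fibrin DD(E) protein / Input: 2 µM fibrin DD(E) / Benchmarks: high control of 10 µM Aha-Tn7 peptide / Measured by: fluorescence polarization of the labelled Tn7 tracer / Medium: Tris buffer with calcium and detergent, pH 7.8 / Timing: 10 min compound pre-incubation, 3 h probe incubation at room temperature / Repeats: one replicate per compound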
DDE Tn6 FP inh: inhibitors of Tn6 peptide binding to fibrin DD(E), primary screen, biochemical, fluorescence polarization, human fibrin, Tn6 probe | Fibrinogen beta chain (Homo sapiens), P02675 | Fibrin DD(E) TRITC-Tn6 fluorescence polarization displacement | inhibition, % at 8.3 µM | hit rate 0.21% among 370,000 | AID 720509, 2013;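 active = inhibition above a per-campaign cutoff: mean of compounds within control limits plus 3 SD, cut at about 15% in these data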
ADAM17 inh: ADAM17 inhibitors, primary screen, biochemical, QFRET; Disintegrin and metalloproteinase domain-containing protein 17 (Homo sapiens), P78536; recombinant ADAM17, EDANS/DABCYL FRET peptide cleavage; inhibition, % at 6.95 µM; hit rate 0.83% among 370,000; AID 720648, 2013;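 active = inhibition above the mean of compounds lying between control limits plus 3 SD, set per campaign, cut at about 8.5% in these data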
Target sequence (P78536 215-824 limits assumed): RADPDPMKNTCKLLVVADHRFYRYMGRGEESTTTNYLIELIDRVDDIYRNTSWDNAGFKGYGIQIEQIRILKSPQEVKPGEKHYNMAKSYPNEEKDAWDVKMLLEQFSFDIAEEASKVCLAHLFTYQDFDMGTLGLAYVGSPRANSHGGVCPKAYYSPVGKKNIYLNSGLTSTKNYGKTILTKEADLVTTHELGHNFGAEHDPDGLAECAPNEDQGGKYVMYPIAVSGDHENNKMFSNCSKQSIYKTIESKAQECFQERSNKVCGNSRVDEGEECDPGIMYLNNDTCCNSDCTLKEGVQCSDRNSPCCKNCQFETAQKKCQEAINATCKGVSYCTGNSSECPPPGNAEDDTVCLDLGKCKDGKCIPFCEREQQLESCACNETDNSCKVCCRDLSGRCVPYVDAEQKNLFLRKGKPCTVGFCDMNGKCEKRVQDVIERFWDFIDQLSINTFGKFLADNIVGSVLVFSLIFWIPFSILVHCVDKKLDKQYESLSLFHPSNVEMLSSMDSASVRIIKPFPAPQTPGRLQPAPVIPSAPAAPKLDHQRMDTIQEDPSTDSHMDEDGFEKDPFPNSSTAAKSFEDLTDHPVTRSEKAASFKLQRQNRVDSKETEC
MT1-MMP act inh: blockers of MT1-MMP proenzyme processing, primary screen, HT1080 RFP-PRO-GFP cells, GFP/RFP fluorescence; GFP/RFP ratio fluorescence, overnight; percent of plate control window, DMSO zero; GFP/RFP ratio change, % at 20 µM; hit rate 0.061% among 360,000;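 active = GFP/RFP ratio change of at least 30% with cell ATP level not reduced by more than half and red fluorescence within 50% of control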
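Test system: HT1080 cells expressing an RFP-PRO-GFP fluorescent reporter construct / Compound dosing: single-point 20 µM compound, 1% DMSO / Schedule: cells overnight before dosing, compound overnight, 37 °C, 5% CO2 / Evaluation: GFP/RFP fluorescence ratio / Control set: DMSO and RFP-L50D-GFP cell wells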
ADAM10 inh: human ADAM10 inhibitors, primary screen, biochemical, QFRET, HTS; AID 720582, 2013; hit rate 0.62% among 370,000; Disintegrin and metalloproteinase domain-containing protein 10 (Homo sapiens), O14672; inhibition, % at 7 µM; recombinant ADAM10, EDANS/DABCYL FRET peptide cleavage, 3 h;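 active = inhibition above a per-campaign cutoff equal to the mean of compounds falling between control-based bounds plus 3 SD, cut at about 20% in these data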
ADAM10 confirm: human ADAM10 inhibitors, confirmation, biochemical, QFRET, triplicate. hit rate 1% among 2,100. shares compounds with ADAM10 inh. inhibition, % at 6.95 µM. ADAM10 QFRET peptide cleavage, EDANS fluorescence;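 active = inhibition above about 20% chosen separately for each screening run, limit read from the data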
ADAM17 ctr: ADAM17 inhibitors, counter-screen for ADAM10 exosite inhibitor project, biochemical, QFRET, high throughput | shares compounds with ADAM10 inh | hit rate 0.5% among 2,100 | ADAM17 QFRET peptide cleavage, EDANS fluorescence | AID 743214, 2013 | inhibition, % at 6.95 µM;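 active = mean triplicate inhibition above the solvent-only control wells' mean plus 3 SD, cut at about 12% in these data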
Hits are given with their value; n = inactive; x = no result shown. Only some compounds are listed: those with a hit (about 1.6% of all), similar ones and a draw of the others.

SMILES	DDE Tn7 FP inh	DDE Tn6 FP inh	ADAM17 inh	MT1-MMP act inh	ADAM10 inh	ADAM10 confirm	ADAM17 ctr
CN(Cc1ccccc1)C(=O)Cn1nnc(-c2ccccc2)c1COc1ccccc1	n	n	n	n	n	x	x
Cn1cccc1/C=N/NC(=O)c1cc2ccccc2cc1O	n	n	n	n	22.8	n	n
N#CNC(=Nc1cccc(F)c1)SCc1ccccc1F	n	n	n	n	23	n	n
C[C@H]1[C@@H](OC(=O)NC2CCC2)CC[C@@]23CCCN2C(=O)CCC[C@@H]13	n	n	n	x	n	x	x
CN1C(=O)c2cc(NC(=O)Nc3ccccc3F)ccc2OC[C@H]2O[C@@H](CC(=O)NCc3ccc(-c4ccccc4)cc3)CC[C@@H]21	n	n	n	x	30	22	n
Cc1ccc(NC(=O)/C=C/c2cccc(C(F)(F)F)c2)cc1	n	n	n	n	n	x	x
Cc1c(C)n(C)c2ccc(C(=O)NCCCN3CCN(C)CC3)cc12	n	n	n	n	n	x	x
C[C@@H]1CN([C@@H](C)CO)C(=O)c2cccc(NC(=O)Nc3ccc(F)cc3)c2O[C@@H]1CN(C)Cc1ccc(Oc2ccccc2)cc1	n	n	n	n	21	n	n
CCOC(=O)/C=C/C(=O)Nc1ccc(Oc2ccccc2)cc1	n	n	n	n	21.4	n	n
C[C@@H]1CN([C@H](C)CO)C(=O)c2cc(NC(=O)Nc3ccc(C(F)(F)F)cc3)ccc2O[C@H]1CN(C)C(=O)Nc1ccc(F)cc1	n	n	n	n	35	n	n
C=CCN1[C@@H](C)[C@@H](c2ccccc2)Oc2c(Cl)cccc2S1(=O)=O	n	n	n	x	n	x	x
C=CCCC1CN(Cc2ccc(OC)cc2)S(=O)(=O)c2c(NCc3cc(OC)c(OC)c(OC)c3)cccc2O1 (configuration not stated)	n	n	n	x	n	x	x
CN(C)Cc1c(C(C)(C)O)[nH]c2cc(C(F)(F)F)ccc12	n	n	n	x	n	x	x
CCOC(=O)[C@]12CCCC=C1N(Cc1ccc(Cl)cc1Cl)C(=O)[C@H](CC(=O)NCCc1ccccc1OC)C2	n	n	n	n	22.7	n	n
O=C(CN(CCc1ccccc1)S(=O)(=O)c1cccs1)N1CCOCC1	n	n	n	x	n	x	x
C/C(=N\Nc1nc2ccccc2s1)c1cccs1	n	n	n	n	24.9	n	n
Cc1ccc(OCCNC(=O)c2cccc(S(=O)(=O)NCc3ccccc3)c2)cc1	n	n	n	n	20.6	n	n
Cc1cccc2nc(-c3ccccc3)c(-c3ccc(CN4CCC(n5cc(-c6ccccc6)[nH]c5=O)CC4)cc3)nc12	n	n	n	x	n	x	x
Cc1noc(C)c1NC(=O)Nc1ccc2c(c1)C(=O)N([C@@H](C)CO)C[C@@H](C)[C@H](CN(C)C(=O)Nc1cccc3ccccc13)OCCCC[C@H](C)O2	n	n	n	n	n	x	x
COC(=O)[C@]12C[C@H](CC(=O)NCc3cccc4ccccc34)C(=O)N(Cc3ccc4c(c3)OCO4)C1=C[C@H](COCc1ccccc1)O[C@@H]2C	n	n	n	x	n	x	x
COc1ccc(/C=N/NC(=O)CN(C)S(=O)(=O)c2ccc(NC(C)=O)cc2)cc1	n	n	n	n	n	x	x
Cc1ccc(Cn2nnc3c(=O)[nH]c(C4CCN(S(=O)(=O)c5ccc(S(=O)(=O)NC6CC6)cc5)CC4)nc32)cc1	n	n	n	n	19.8	n	n
CCOC(=O)CC[C@@H]1CC[C@]2(CCCN(C(=O)C3CCCCC3)C2)O1	n	n	n	x	n	x	x
COC(=O)CN1C(=S)N(c2ccc(Cl)cc2)C(=O)C1CC(=O)Nc1ccc(F)cc1 (configuration not stated)	n	n	n	n	33.6	n	n
CCOc1ccc(NC(=O)C2C(c3ccccc3)C2(Cl)Cl)cc1 (configuration not stated)	n	n	n	n	20	n	n
SMILES	DDE Tn7 FP inh	DDE Tn6 FP inh	ADAM17 inh	MT1-MMP act inh	ADAM10 inh	ADAM10 confirm	ADAM17 ctr
CCOC(=O)[C@]12CCC=C1N(Cc1ccc(Cl)cc1Cl)C(=O)[C@H](CC(=O)NCc1ccc(OC)c(OC)c1)C2	n	n	n	n	20.2	n	n
COc1cccc(OCc2cc(C(=O)N(C)CCOc3ccc(C)cc3)no2)c1	n	n	n	n	20	n	n
CC(=O)c1ccc(NC(=O)COC(=O)C2CCN(S(=O)(=O)c3cccs3)CC2)cc1	n	n	n	n	85	n	n
CN(C(=O)c1ccc(NC(=O)Cc2ccc(NC(=O)C3CCCN(S(=O)(=O)c4cccc([N+](=O)[O-])c4)C3)cc2)cc1)C1CCCC1 (configuration not stated)	n	n	n	n	23	n	n
C=C[C@@H]1c2ccccc2N(S(=O)(=O)c2ccc(C)cc2)[C@H](c2ccc(OC(C)=O)cc2)C1(C#N)C#N	n	n	n	n	23.1	n	n
O=C(NCc1ccc(F)cc1)c1ccc(S(=O)(=O)Nc2cccc(C(F)(F)F)c2)cc1	n	n	n	n	26.6	n	n
COC(=O)[C@]12C[C@H](CC(=O)N3CCN(C(=O)c4ccco4)CC3)C(=O)N(CCc3ccc(OC)c(OC)c3)C1=C[C@H](C1CCCC1)O[C@@H]2C	n	n	n	x	n	x	x
O=C(NCCO)[C@H](Cc1ccccc1)NC1(C(=O)NCCN2CCOCC2)CCCCC1	n	n	n	x	n	x	x
c1ccc(-c2cccc3[nH]cc(-c4ccccc4)c23)cc1	n	n	n	x	n	x	x
C[C@H]1CCCCO[C@H](CN(C)C(=O)Nc2ccc(F)cc2)[C@@H](C)CN([C@@H](C)CO)C(=O)c2cc(NC(=O)Nc3ccc4c(c3)OCO4)ccc2O1	n	n	n	n	23	n	n
COC(=O)[C@]12C[C@H](CC(=O)NCc3cccc(C(F)(F)F)c3)C(=O)N(Cc3cccc4ccccc34)C1=C[C@H](C(C)C)O[C@@H]2C1CC1	n	n	n	x	24.8	n	n
COC1OC(COCc2ccccc2)C2OC(C)(C)OC2C1O (configuration not stated)	n	n	n	x	n	x	x
COc1ccc(C2CC(=O)C(c3ccccc3C)=CN2Cc2ccccc2)cc1 (configuration not stated)	n	n	n	x	n	x	x
COC(=O)Cc1c([C@H](C)[C@@H](OC)c2ccccc2Br)nnn1Cc1ccccc1	n	n	n	x	n	x	x

Screening results: PubChem, several laboratories
